Test results from ChEMBL document CHEMBL1128513, “(Aryloxy)methylsilane derivatives as new cholesterol biosynthesis inhibitors: synthesis and hypocholesterolemic activity of a new class of squalene epoxidase inhibitors” (J Med Chem, 1995).
pIC50: −log10 of the molar value.

Columns and labels:
[1] = In vitro ability to inhibit cholesterol biosynthesis in HepG2 cells in culture from [14C]mevalonate.; assay type: functional, cell-based
Procedure, shortened: (§1)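 Hep-G2 cells grown in DMEM with 10% fetal calf serum to subconfluence, then 48 h in DMEM plus 2% Ultroser G. Pretreated 1 h with compound or vehicle (DMSO 0.1%), then [14C]mevalonate (1 μCi/mL) for 4 h. Cells lysed in KOH and saponified in ethanolic KOH at 75 °C for 1 h. Nonsaponifiable lipids separated by TLC. IC50 derived from % [14C]cholesterol versus control cells.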

[2] = In vivo ability to inhibit cholesterol biosynthesis from [14C]acetate after a single oral administration in female rats.; assay type: functional; settings: Rattus norvegicus
Procedure, shortened: (§2)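 Female SD rats (60–80 g) kept 11 days on a reversed light cycle with free access to food and water. Single oral dose at 9:00 a.m., suspended in water with 2% DMSO and 5% Tween 80 (1 mL/100 g). [14C]acetate given i.p. at 80 μCi/kg 1 h later. Liver taken after a further 1 h, saponified, and [14C]cholesterol analysed by TLC against controls. Mean ED50 from at least two experiments.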

[3] = In vitro ability to inhibit cholesterol biosynthesis in HepG2 cells in culture from [14C]acetate; assay type: functional, cell-based
HepG2 [4] = test: In vitro ability to inhibit cholesterol biosynthesis in HepG2 cells in culture from [14C]acetate.; assay type: functional, cell-based; settings: Homo sapiens
HepG2 [5] = test: In vitro ability to inhibit cholesterol biosynthesis in HepG2 cells in culture from [14C]mevalonate; assay type: functional, cell-based; settings: Homo sapiens; procedure, shortened: as §1
Rattus norvegicus = test: In vivo ability to inhibit cholesterol biosynthesis from [14C]acetate after a single oral administration in female rats; assay type: functional; procedure, shortened: as §2

SMILES | pIC50 [1] | ED50 [2] [mg/kg] | other results
CCN(C/C=C/C#CC(C)(C)C)Cc1cccc(OC[Si](C)(C)c2ccccc2C#N)c1 | 7.10 | 7 | pIC50 [3]: 7.10
CCN(CC#CC#CC(C)(C)OC)Cc1cccc(OC[Si](C)(C)c2ccccc2C)c1 | 6.54 | 1.8 | pIC50 (HepG2 [4]): 6.92
C=Cc1ccc([Si](C)(C)COc2cccc(CN(CC)C/C=C/C#CC(C)(C)C)c2)cc1 | 5.88 | > 40 | –
CCN(C/C=C/C#CC(C)(C)C)Cc1cccc(OC[Si](C)(C)c2cccc(C)c2)c1 | < 5.00 | – | –
CCN(C/C=C/C#CC(C)(C)C)Cc1cccc(OC[Si](C)(C)c2ccc(S)cc2)c1 | 5.00 | – | –
CCN(C/C=C/C#CC(C)(C)C)Cc1cccc(OC[Si](C)(C)Cc2ccccc2)c1 | < 5.00 | > 40 | –
CCN(C/C=C/C#CC(C)(C)C)Cc1cccc(OC[Si](C)(C)c2ccccc2C)c1 | 6.92 | 3.8 | pIC50 (HepG2 [4]): 6.82
CCN(C/C=C/C#CC(C)(C)C)Cc1cccc(OC[Si](C)(C)c2ccc(C(N)=O)cc2)c1 | 6.00 | – | –
CCN(C/C=C/C#CC(C)(C)C)Cc1cccc(OC[Si](C)(C)c2ccc(SC)cc2)c1 | < 5.00 | – | –
CCN(C/C=C/C#CC(C)(C)C)Cc1cccc(OC[Si](C)(C)CCc2ccccc2)c1 | < 5.00 | – | –
CCN(C/C=C/C#CC(C)(C)C)Cc1cccc(OC[Si](C)(C)c2ccc(C)cc2)c1 | 5.30 | – | –
CCN(C/C=C/C#CC(C)(C)C)Cc1cccc(OC[Si](C)(C)c2ccc(OC)cc2)c1 | < 5.00 | – | –
CCN(C/C=C/C#CC(C)(C)C)Cc1cccc(OC[Si](C)(C)c2ccccc2OC)c1 | 5.30 | > 40 | –
CCN(C/C=C/C#CC(C)(C)C)Cc1cccc(OC[Si](C)(C)c2ccc(C#N)cc2)c1 | 7.22 | > 40 | pIC50 (HepG2 [4]): 7.15
CCN(C/C=C/C#CC(C)(C)C)Cc1cccc(OCc2cc(-c3ccsc3)cs2)c1 | – | – | pIC50 (HepG2 [5]): 7.70; ED50 (Rattus norvegicus): 2.5 mg/kg
CCN(C/C=C/C#CC(C)(C)C)Cc1cccc(OC[Si](C)(C)c2ccc(Cl)cc2)c1 | < 5.00 | > 40 | –
CCN(CC#CC#CC(C)(C)C)Cc1cccc(OC[Si](C)(C)c2ccccc2C)c1 | 6.11 | 5 | –
CCN(C/C=C/C#CC(C)(C)C)Cc1cccc(OC[Si](C)(C)c2ccc(C=O)cc2)c1 | 6.85 | 20 | pIC50 [3]: 6.82
CCN(C/C=C/C#CC(C)(C)C)Cc1cccc(OC[Si](C)(C)c2ccc(F)cc2)c1 | 5.30 | > 40 | –
CCN(C/C=C/C#CC(C)(C)C)Cc1cccc(OC[Si](C)(C)c2ccccc2C(F)(F)F)c1 | 5.83 | 20 | –
CCN(C/C=C/C#CC(C)(C)C)Cc1cccc(OC[Si](C)(C)c2ccc(Br)cc2)c1 | < 5.00 | > 40 | –
CCN(C/C=C/C#CC(C)(C)C)Cc1cccc(OC[Si](C)(C)c2ccccc2)c1 | 6.30 | 20 | pIC50 [3]: 6.10
CC[C@H](C)C(=O)O[C@H]1C[C@H](O)C=C2C=C[C@H](C)[C@H](CC[C@@H](O)C[C@@H](O)CC(=O)O)[C@H]21 [PRAVASTATIN] | – | – | pIC50 (HepG2 [5]): […]; ED50 (Rattus norvegicus): 0.9 mg/kg; pIC50 [3]: 6.37
